Among all 330,000 compounds or so, about 2,400 (0.73%) were called active. The sample holds actives, similar compounds and a random draw of the others, so the mix is not that of the screen. Values without a mark were called inactive. The calls were made as follows: active = inhibition of at least 40% at 20 µM; inactive = the rest.
Target: Apoptotic protease-activating factor 1 (Homo sapiens) (UniProt O14727)
Assay: blockers of Apaf-1-driven caspase-3 activation – biochemical, DEVD-Rh110 fluorescence, uHTS, primary screen (AID 489030);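 also: plate controls were DMSO wells for no effect and DEVD-CHO caspase inhibitor wells for full effect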
Conditions: reconstituted apoptosome caspase-3 activity, at 20 µM, hits give high values
Outline: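 Assay system: Apoptosome proteins | Medium: pH 7.5 Hepes buffer with CHAPS, BSA, DTT | Also added: Cytochrome c and DEVD-Rh110 substrate | Times: 30 min plus 50 min, RT | Detection: Rhodamine 110 fluorescence at Ex 480/Em 540 nm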

Sequence of Apoptotic protease-activating factor 1 (Homo sapiens) (O14727 whole entry, looked up): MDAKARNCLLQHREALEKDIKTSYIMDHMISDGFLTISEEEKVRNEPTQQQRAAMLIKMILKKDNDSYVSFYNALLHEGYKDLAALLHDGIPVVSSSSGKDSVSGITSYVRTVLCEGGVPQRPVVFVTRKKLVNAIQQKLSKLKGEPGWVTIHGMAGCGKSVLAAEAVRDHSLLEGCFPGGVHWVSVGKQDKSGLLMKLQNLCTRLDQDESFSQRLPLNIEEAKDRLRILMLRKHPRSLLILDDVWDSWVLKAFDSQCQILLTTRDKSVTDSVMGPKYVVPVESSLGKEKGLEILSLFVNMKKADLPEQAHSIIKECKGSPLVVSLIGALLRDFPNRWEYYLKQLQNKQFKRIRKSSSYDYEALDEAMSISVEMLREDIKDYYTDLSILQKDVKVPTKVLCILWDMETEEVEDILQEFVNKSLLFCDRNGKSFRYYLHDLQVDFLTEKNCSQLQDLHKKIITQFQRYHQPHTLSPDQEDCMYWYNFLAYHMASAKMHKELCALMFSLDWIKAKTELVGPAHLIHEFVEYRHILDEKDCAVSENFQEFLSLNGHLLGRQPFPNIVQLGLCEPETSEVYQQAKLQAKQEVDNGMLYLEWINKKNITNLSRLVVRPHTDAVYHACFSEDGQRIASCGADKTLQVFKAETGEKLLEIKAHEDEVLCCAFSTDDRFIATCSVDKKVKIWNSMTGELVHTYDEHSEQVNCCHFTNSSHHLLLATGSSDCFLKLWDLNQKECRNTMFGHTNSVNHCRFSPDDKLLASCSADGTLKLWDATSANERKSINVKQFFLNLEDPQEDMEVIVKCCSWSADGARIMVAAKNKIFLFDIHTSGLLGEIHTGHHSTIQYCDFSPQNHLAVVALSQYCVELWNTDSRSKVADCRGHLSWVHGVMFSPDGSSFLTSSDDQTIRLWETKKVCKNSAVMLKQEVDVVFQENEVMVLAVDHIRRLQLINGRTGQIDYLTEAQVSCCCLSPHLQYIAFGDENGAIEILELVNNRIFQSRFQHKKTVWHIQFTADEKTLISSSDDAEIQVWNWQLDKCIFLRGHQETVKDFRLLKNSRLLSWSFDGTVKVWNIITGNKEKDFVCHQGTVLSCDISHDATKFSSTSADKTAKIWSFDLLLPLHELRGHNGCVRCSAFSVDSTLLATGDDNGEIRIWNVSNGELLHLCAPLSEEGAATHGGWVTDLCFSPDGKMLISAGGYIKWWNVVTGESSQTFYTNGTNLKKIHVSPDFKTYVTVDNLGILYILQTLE

`CC[C@]1(C(=O)OC)[C@H]2C(=O)N(Cc3ccccc3)C(=O)[C@H]2[C@H]2CN=C(SCc3ccccc3)N21` was tested. Which inhibition did it give?
The inhibition was 25.2%.

For `O=C(NCCCn1ccnc1)c1cc2c(s1)CCCC2`, which inhibition is on record?
Its inhibition is 11.9%.

With `COc1cc(OC)cc(-c2c(-c3cccs3)c3cc(-c4ccc(OC)cc4F)ccc3n2C)c1` as the compound, how does the inhibition read?
Its inhibition is 11.7%.

How did the inhibition turn out when `O=C(O)c1cc(Cl)c(Cl)cc1C(=O)Nc1cccc2ncccc12` was run?
Its inhibition is 80.4% (active).

For `CC1CC(=O)Nc2ccccc2N1S(=O)(=O)c1cccs1` (stereo unspecified), which inhibition is on record?
The inhibition was -4.75%.

How did the inhibition turn out when `O=C1NNC(c2ccccc2)=N/C1=C\c1ccc(Cl)cc1` was run?
Its inhibition is 50.6% (active).

How did the inhibition turn out when `C=CC[C@@H](CC(=O)N[C@H](CO)Cc1ccccc1)C(=O)N[C@H](C)COC(=O)[C@@H](CC=C)Cc1ccc(F)cc1` was run?
Its inhibition is 23%.

How did the inhibition turn out when `C/C(=N\NC(=O)CSc1nc2ccccc2c(=O)n1-c1ccccc1C)c1cccs1` was run?
The inhibition was 19.1%.

With `COc1cc2ccccc2cc1C(=O)N1CCOCC1` as the compound, how does the inhibition read?
Its inhibition is -7.91%.

`C#CCOCCOCCOCCNc1nc(N2CCN(C(=O)[C@H](C(C)C)n3cc(CCO)nn3)CC2)nc(N2CCN(C(=O)[C@H]([C@@H](C)CC)n3cc(CCCN=C(N)N)nn3)CC2)n1` was tested. Which inhibition did it give?
The inhibition was 0.78%.

`CC(C)n1cnc2c(NCc3ccccc3)cc(OCC3CCN(C)CC3)cc21` was tested. Which inhibition did it give?
Its inhibition is 96.4% (active).

For `Cc1ccc(S(=O)(=O)N2CCN(C(=O)c3ccccc3-c3nc4ccccc4s3)CC2)c(C)c1`, which inhibition is on record?
The inhibition was 40.3% (active).

How did the inhibition turn out when `C#CCOCCOCCOCCNc1nc(N2CCN(C(=O)C([C@@H](C)O)n3cc([C@@H](N)CCCCN)nn3)CC2)nc(N2CCN(C(=O)[C@H](CCCCN)n3cc(CN)nn3)CC2)n1` (stereo partly specified) was run?
The inhibition was 42.2% (active).

With `COc1ccc(NS(=O)(=O)c2cccc3nsnc23)cc1Cl` as the compound, how does the inhibition read?
The inhibition was -0.325%.

How did the inhibition turn out when `O=S(=O)(c1cccc(C(F)(F)F)c1)N1CCN(c2cnccn2)CC1` was run?
Its inhibition is -23.4%.

`O=S(=O)(c1ccc(Br)cc1)N1CCC(c2nc3ccccc3[nH]2)CC1` was tested. Which inhibition did it give?
The inhibition was 6.06%.

How did the inhibition turn out when `Cc1occc1C(=O)N/N=C/c1ccc(-c2cccc([N+](=O)[O-])c2)o1` was run?
Its inhibition is 10.6%.

Which inhibition does the source give for `O=C(COC(=O)c1ccc(O)cc1O)NNC(=O)c1cccs1` here?
The inhibition was -6.93%.

For `CCOC(=O)N1CCC(c2cc(=O)n(-c3ccccc3)[nH]2)CC1`, which inhibition is on record?
The inhibition was 86.7% (active).

For `CCN(C(=O)C1CCCN(c2nc(-c3ccc(OC)cc3)no2)C1)c1ccc(OC)cc1` (stereo unspecified), which inhibition is on record?
The inhibition was 12.2%.

For `CCOc1c2ccc(C(=O)NC3CCCc4ccccc43)cc2nn1CC` (stereo unspecified), which inhibition is on record?
The inhibition was 5.11%.

How did the inhibition turn out when `CN(C(=O)CCNC(=O)Cn1ccc2ccccc2c1=O)c1ccc(Br)cc1` was run?
The inhibition was 3.8%.

For `CC1=C(C(=O)OC(C)(C)C)C(c2ccc(Br)cc2)NC(=O)N1CCCC(=O)O` (stereo unspecified), which inhibition is on record?
Its inhibition is -6.71%.

`COc1cccc(NC(=O)CSc2nccn(-c3ccc4c(c3)OCCO4)c2=O)c1` was tested. Which inhibition did it give?
The inhibition was 5.15%.

With `Cc1ccc(-n2[nH]c(C)c(/C=N/NC(=O)c3cccc([N+](=O)[O-])c3)c2=O)cc1C` as the compound, how does the inhibition read?
The inhibition was 25.4%.

With `CN1CCN(CCCNC(=O)c2ccc(/C=C3\Oc4ccccc4N(Cc4ccc(Cl)cc4)C3=O)cc2)CC1` as the compound, how does the inhibition read?
The inhibition was 56.6% (active).

`COc1ccccc1CN1CCNC(=O)C1CC(=O)N(C)CC1CCOCC1` (stereo unspecified) was tested. Which inhibition did it give?
Its inhibition is 4.54%.

How did the inhibition turn out when `Cc1nn(C)c(C)c1NS(=O)(=O)c1ccc(OC(F)(F)F)cc1` was run?
The inhibition was -0.237%.

How did the inhibition turn out when `Cn1c(=O)n(C)c2cc(NS(=O)(=O)c3ccc(F)cc3)ccc21` was run?
Its inhibition is 1.91%.

`Cc1cccc(OCC(=O)NC2CC(C)(C)NC(C)(C)C2)c1` was tested. Which inhibition did it give?
Its inhibition is 0.115%.

With `CCNC(=O)COC(=O)CCNC(=O)c1cccc(C)c1` as the compound, how does the inhibition read?
Its inhibition is -4.69%.

`CCOc1cc(CNCCN(C)C)c(Cl)cc1OCC(=O)NCCc1ccccc1` was tested. Which inhibition did it give?
The inhibition was 13.1%.

`CCN(CC)CCOc1ccc2c(c1)C(=NNC(=O)c1ccccn1)c1cc(OCCN(CC)CC)ccc1-2` was tested. Which inhibition did it give?
Its inhibition is 52.5% (active).

With `Cc1cc2oc3ccc(NCCC4CCCN4C)cc3c(=O)c2cc1C` (stereo unspecified) as the compound, how does the inhibition read?
The inhibition was 46.9% (active).

How did the inhibition turn out when `COC(=O)CN1C(C)=Nc2ccc(Br)cc2C1c1ccccc1` (stereo unspecified) was run?
Its inhibition is 4.57%.

Which inhibition does the source give for `Cc1cnc(NC(=O)c2ccccn2)s1` here?
Its inhibition is -31.2%.

With `CC(=O)Nc1ccc(OCCC[n+]2cccc(C(=O)[O-])c2)cc1` as the compound, how does the inhibition read?
The inhibition was 0.989%.

With `CC1CN(C(=S)Nc2cccc(F)c2)CC(C)O1` (stereo unspecified) as the compound, how does the inhibition read?
Its inhibition is -7.38%.

For `Cc1cccc(/C=N/NC(=O)CNc2cccc3ccccc23)n1`, which inhibition is on record?
Its inhibition is 8.96%.

For `O=C(O/N=C(/c1ccccc1)c1ccncc1)c1ccccc1[N+](=O)[O-]`, which inhibition is on record?
Its inhibition is -9.34%.

How did the inhibition turn out when `CC1=NN(c2ccc(Cl)c(C(=O)O)c2)C(=O)/C1=C/c1ccc(-c2ccccc2[N+](=O)[O-])o1` was run?
Its inhibition is 42.9% (active).

How did the inhibition turn out when `CCCC[C@@H]1CN=C(N)N1CCc1cc(C(F)(F)F)cc(C(F)(F)F)c1` was run?
Its inhibition is 52.3% (active).

For `CCCCn1c(N)c(N(CCC(C)C)C(=O)c2ccc([N+](=O)[O-])o2)c(=O)[nH]c1=O`, which inhibition is on record?
Its inhibition is 5.92%.

For `COc1ccc(C2=NS(=O)(=O)N(C)C(C(=O)NC(C)c3ccccc3)=C2)cc1` (stereo unspecified), which inhibition is on record?
The inhibition was 1.57%.

How did the inhibition turn out when `CCCNC(=O)Nc1ccccc1C(=O)Nc1ccc(OC)cc1` was run?
The inhibition was 11.1%.

For `c1ccc(-n2nc3ccccc3n2)cc1`, which inhibition is on record?
The inhibition was 2.62%.

Which inhibition does the source give for `O=C1CCCCC1C(=O)c1ccccc1` (stereo unspecified) here?
The inhibition was -20%.

With `COc1ccc(S(=O)(=O)N(C)C[C@@H]2Oc3ccc(NS(=O)(=O)c4cn(C)cn4)cc3C(=O)N([C@@H](C)CO)C[C@@H]2C)cc1` as the compound, how does the inhibition read?
The inhibition was 5.38%.

With `CCOC(=O)c1ccc2c(c1)nc(SCC(=O)NC(C)C)n2CC` as the compound, how does the inhibition read?
Its inhibition is -14.5%.

For `CN(C)c1ccnc(Oc2ccc(F)cc2)c1C#N`, which inhibition is on record?
Its inhibition is -5.43%.

How did the inhibition turn out when `O=C(CN1CCOCC1)N/N=C/c1ccc(-c2ccc(Br)cc2)o1` was run?
Its inhibition is -12%.

For `CCCCn1c(N)c(N(CC(C)C)C(=O)c2cccc(S(=O)(=O)N3CCN(C(C)=O)CC3)c2)c(=O)[nH]c1=O`, which inhibition is on record?
The inhibition was 6.93%.

Which inhibition does the source give for `CC(C)N(C(=O)[C@H]1C[C@H](CC(=O)NC(C)(C)C)C(=O)N2CCc3c([nH]c4ccc(Cl)cc34)[C@]12C)C(C)C` here?
The inhibition was 29.3%.

With `Cc1ccc(C)c(Cn2cnc3c(oc4ccccc43)c2=O)c1` as the compound, how does the inhibition read?
Its inhibition is -9.64%.

How did the inhibition turn out when `CCCCCCc1cc2cc(-c3nnc(-c4ccccc4)o3)c(=O)oc2cc1O` was run?
The inhibition was 67.8% (active).

For `COc1ccc2nc(N3CCN(C(=O)c4ccc([N+](=O)[O-])o4)CC3)sc2c1`, which inhibition is on record?
Its inhibition is 4.35%.

From PubChem BioAssay AID489030 (Sanford-Burnham Center for Chemical Genomics, 2010)
